An excerpt weighted towards active compounds, which were near 1.5% of everything screened.
CCR6 antag – antagonists of human CCR6 receptor | P51684 | CHO-K1 CCR6 PathHunter beta-arrestin, luminescence, CCL20-stimulated | inhibition, % at 20 µM | 340,000 compounds, 0.49% hits | AID 493098;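 active means compounds whose inhibition of the agonist-driven luminescence signal at 20 µM reaches about 50%, limit read from the data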;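 further: cells stimulated with CCL20 at 14 nM final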
EBI2 block – blocks human EBI2 receptor beta-arrestin signaling | P32249 | EBI2 beta-arrestin recruitment, luminescence, 7a,25-OHC stimulated | inhibition, % at 5 µM | 360,000 compounds, 0.81% hits; in the data active means inhibition above about 38%;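 further: enzyme fragment complementation signal reports receptor beta-arrestin coupling in cells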
Target sequence (P32249 whole entry, looked up, the tested form may be a part): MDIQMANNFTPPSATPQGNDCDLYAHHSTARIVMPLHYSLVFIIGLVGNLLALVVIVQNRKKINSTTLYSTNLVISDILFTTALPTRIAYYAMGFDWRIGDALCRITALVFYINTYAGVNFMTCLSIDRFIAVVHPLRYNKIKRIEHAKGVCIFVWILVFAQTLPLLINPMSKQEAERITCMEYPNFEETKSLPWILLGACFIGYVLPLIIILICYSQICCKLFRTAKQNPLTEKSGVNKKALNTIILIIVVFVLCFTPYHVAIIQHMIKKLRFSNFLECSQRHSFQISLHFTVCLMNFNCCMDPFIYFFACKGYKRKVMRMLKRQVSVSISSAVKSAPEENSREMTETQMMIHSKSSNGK
APJ ag – APJ receptor agonism; P35414; CHO-K1 APJ PathHunter beta-arrestin, luminescence; 0% DMSO wells, 100% apelin; activation, % at 20 µM; 330,000 compounds, 0.11% hits; AID 2520;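 active means activation more than six SD over the plate average, tested at 20 µM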
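Assay system: CHO-K1 APJ beta-arrestin complementation cell line / Compound: single test compound dose, 20 µM final, 1% DMSO / Times: overnight seeding, 90 min compound at 25 °C, 1 h detection / Technique: beta-gal luminescence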
CXCR6 inh – inhibitors of human CXCR6 receptor. O00574. CHO-K1 PathHunter CXCR6 beta-arrestin, luminescence. inhibition, % at 20 µM. 360,000 compounds, 0.36% hits; in the data active means inhibition above about 34%, passing the limit was not always enough;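 further: antagonist mode with CXCL16 agonist at 10 nM final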
Target sequence (O00574 whole entry, looked up): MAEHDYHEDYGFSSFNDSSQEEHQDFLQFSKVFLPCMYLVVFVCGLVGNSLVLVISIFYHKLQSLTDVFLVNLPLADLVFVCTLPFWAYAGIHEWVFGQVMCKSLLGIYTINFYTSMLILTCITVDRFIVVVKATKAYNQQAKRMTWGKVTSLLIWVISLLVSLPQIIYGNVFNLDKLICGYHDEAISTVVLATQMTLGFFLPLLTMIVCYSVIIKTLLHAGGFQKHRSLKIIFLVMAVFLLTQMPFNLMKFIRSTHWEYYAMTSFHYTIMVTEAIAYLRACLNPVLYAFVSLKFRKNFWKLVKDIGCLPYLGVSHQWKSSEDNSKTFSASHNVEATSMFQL
APJ antagonist – blocks the human apelin receptor APJ | CHO-K1 APJ beta-arrestin complementation, luminescence | 330,000 compounds, 0.32% hits | AID 2521 | inhibition, % at 20 µM | P35414;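 active means inhibition above about 40% at 20 µM, limit read from the data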;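 further: cells challenged with 10 nM apelin-13 agonist together with compound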
EBI2 antag conf – EBI2 (human) antagonism, single concentration confirmation. inhibition, % at 5 µM. EBI2 beta-arrestin luminescence, 7a,25-OHC antagonism. 2,400 compounds, 29% hits. shares compounds with EBI2 block;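 active means inhibition of at least 50%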
EBI2 agonist – activates EBI2, counter-screen for EBI2 antagonists | shares compounds with EBI2 block | EBI2-expressing cells, agonist mode, luminescence, 60 min; 0% vehicle, 100% 7α,25-dihydroxycholesterol control | activation, % at 5 µM | 2,400 tested, under 10 active;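 active means activation of at least 50%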
bGal cs – beta-galactosidase inhibition counter-screen; shares compounds with EBI2 block; purified beta-galactosidase, luminescent Galacton Star, 15 min; inhibition, % at 5 µM; 2,400 compounds, 1% hits; AID 652176;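 active means replicate-average signal at least 3 plate SD below neutral wells, shown as high inhibition, flagging enzyme-inhibiting false positives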;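 further: higher means stronger loss of beta-gal luminescence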
Each line names hits and unclear results; the compound was inactive in the other large screens (follow-up assays come after a bar, where shown).

Cc1cc(C)cc(C(O)c2ncc(-c3cccc(F)c3)[nH]2)c1 (configuration not stated)	none (no result: CCR6 antag, APJ ag, APJ antagonist)
Cc1ccccc1Oc1ccc2c(c1)[C@@H]1C[C@H]3[C@@H](C(=O)N1CC2)[C@H](C)ON3C	none (no result: APJ ag, APJ antagonist)
O=[N+]([O-])c1ccc(N2CCN(C(=S)NCc3ccc(Cl)cc3)CC2)cc1	EBI2 block 52 | EBI2 antag conf inactive | EBI2 agonist inactive | bGal cs inactive
N#C/C(=C\c1cccc([N+](=O)[O-])c1)C(=O)NCc1cccnc1	none
Cc1ccc(CNC(=O)C2=CCN(S(=O)(=O)c3ccc(C)cc3)CC2)cc1	EBI2 block 66.2 (no result: CCR6 antag) | EBI2 antag conf inactive | EBI2 agonist inactive | bGal cs inactive
CCOc1ccc(NC(=S)Nc2ccccc2C2CC2)cc1	EBI2 block 59.6 | EBI2 antag conf inactive | EBI2 agonist inactive | bGal cs inactive
CC12CCC(/C(=C/NNc3ccc([N+](=O)[O-])cc3[N+](=O)[O-])C1=O)C2(C)C (configuration not stated)	none (no result: CCR6 antag, APJ ag, APJ antagonist)
O=C(c1ccc(-n2cncn2)c([N+](=O)[O-])c1)N1CCN(S(=O)(=O)c2ccccc2Br)CC1	none
N#Cc1nc(COc2ccc(Br)cc2)oc1N1CCN(Cc2ccccc2)CC1	EBI2 block 43 (no result: APJ ag, APJ antagonist) | EBI2 antag conf inactive | EBI2 agonist inactive | bGal cs inactive
CC(C)(C(=O)N1CCC1(C)C(=O)NS(=O)(=O)c1ccccc1Cl)c1ccccc1 (configuration not stated)	none (no result: CCR6 antag, APJ ag, APJ antagonist)
O=[N+]([O-])c1ccc(N2CCN(Cc3ccccc3)CC2)c2c1no[n+]2[O-]	none (no result: CCR6 antag, APJ ag, APJ antagonist)
CC1CCN(c2nc(/C=C/c3ccccc3)nc3ccccc23)CC1	none
Cc1ccc(/C=N/NC(=O)CN2CCN(S(=O)(=O)c3ccc(Br)cc3)CC2)s1	EBI2 block 69.2 | EBI2 antag conf 51.7 | EBI2 agonist inactive | bGal cs inactive
Cn1cc(-c2ccccc2C(N)=O)c(=O)c2cc(Cl)ccc21	none
COc1ccc(NC(=O)C2CCCNC2=O)cc1 (configuration not stated)	none
O=C(Nc1cnn(Cc2ccc(Cl)c(Cl)c2)c1)C12CC3CC(CC(C3)C1)C2	EBI2 block 41.5 | EBI2 antag conf inactive | EBI2 agonist inactive | bGal cs inactive
COc1ccc(-c2ccc(CN3C(C(C)C)C(=O)N(Cc4cn(CC5CCCCC5)nn4)CCS3(=O)=O)cc2)cc1OC (configuration not stated)	EBI2 block 43.9 (no result: CCR6 antag, APJ ag, APJ antagonist) | EBI2 antag conf inactive | EBI2 agonist inactive | bGal cs inactive
Cc1ccc(OCC(=O)N2CCN(C(=O)c3ccco3)CC2)cc1	EBI2 block 52.2 | EBI2 antag conf inactive | EBI2 agonist inactive | bGal cs inactive
COc1ccc(/C=C/C(=O)NCC(=O)N/N=C/c2ccc(OC)cc2)cc1	EBI2 block 62 | EBI2 antag conf inactive | EBI2 agonist inactive | bGal cs inactive
O=C1CNC(=S)N1c1nc(-c2ccccc2)cs1	none
CCOC(=O)c1sc2nc(SCC(=O)N(CC)CC)n(CCCN3CCCC3=O)c(=O)c2c1C	none
CC(C)C[C@H]1CN([C@@H](Cc2ccc(O)cc2)CN2CCC[C@H]2CN2C(=O)C(=O)NC[C@@H]2Cc2ccccc2)C(=O)C(=O)N1CC1CCCCCC1	none (no result: CCR6 antag, APJ ag, APJ antagonist)
O=C(c1ccc(Cl)cc1)N1CCN(C(=O)C2CCCCC2)CC1	EBI2 block 60 | EBI2 antag conf inactive | EBI2 agonist inactive | bGal cs inactive
CCCC(=O)N1CCC1(C)C(=O)NS(=O)(=O)c1ccc(C(C)(C)C)cc1 (configuration not stated)	none (no result: CCR6 antag, APJ ag, APJ antagonist)
Fc1ccc(NC(=S)Nc2cccc3ccccc23)cc1	none
O=C(NC1CCCC1)C(C1CC1)n1c(-c2ccnc3ccccc23)nc2ccccc21 (configuration not stated)	none (no result: CCR6 antag, APJ ag, CXCR6 inh, APJ antagonist)
COC(=O)[C@@]12C[C@@H](CC(=O)NCCCCc3ccccc3)C(=O)N(Cc3ccc4c(c3)OCO4)C1=CCC(C)(C)C2	EBI2 block 35 (no result: CCR6 antag, APJ ag, CXCR6 inh, APJ antagonist) | EBI2 antag conf inactive | EBI2 agonist inactive | bGal cs inactive
O=C(NNC(=S)Nc1ccc(Br)cc1)c1ccc(N2CCOCC2)c([N+](=O)[O-])c1	none
Cc1ccc(SCC(=O)NCCC2=CCCCC2)cc1	EBI2 block 38 | EBI2 antag conf inactive | EBI2 agonist inactive | bGal cs inactive
Clc1ccc2[nH]cc(-c3nnnn3-c3ccc4ccccc4c3)c2c1	EBI2 block 45 | EBI2 antag conf inactive | EBI2 agonist inactive | bGal cs inactive
Cc1ccc(/C=C/C(=O)NC(=S)N2CCN(c3ccc(F)cc3)CC2)cc1	EBI2 block 48 | EBI2 antag conf inactive | EBI2 agonist inactive | bGal cs inactive
CC1CC(C)CN(S(=O)(=O)c2ccc(NC(=S)NC(=O)c3ccccc3)cc2)C1 (configuration not stated)	EBI2 block 47 | EBI2 antag conf inactive | EBI2 agonist inactive | bGal cs inactive
CSCCC(C(=O)Nc1c(C)cccc1C)n1c(-c2cnc(C)cn2)nc2ccccc21 (configuration not stated)	none (no result: CCR6 antag, APJ ag, CXCR6 inh, APJ antagonist)
COc1ccc(NC(=O)CN2CCN(C3c4ccccc4-c4ccccc43)CC2)cc1	EBI2 block 47 | EBI2 antag conf inactive | EBI2 agonist inactive | bGal cs inactive
COc1nc(OC)nc(Oc2ccc(Cl)cc2[N+](=O)[O-])n1	none
Cc1cc(OCC(=O)N2CCN(c3ccccn3)CC2)c(C)cc1Br	EBI2 block 53 | EBI2 antag conf inactive | EBI2 agonist inactive | bGal cs inactive
CCCN1CCC(C)(C(=O)Nc2cccc(OC(C)C)c2)C1 (configuration not stated)	none (no result: CCR6 antag, APJ ag, APJ antagonist)
COc1ccccc1C(=O)N=Nc1c(O)[nH]c2ccc([N+](=O)[O-])cc12	none (no result: APJ ag, APJ antagonist)
O=C(COc1ccccc1)N1CCN(S(=O)(=O)c2ccc(Br)cc2)CC1	EBI2 block 64 | EBI2 antag conf inactive | EBI2 agonist inactive | bGal cs inactive
CC(C)[Si]1(C(C)C)OCC2OC(n3cnc4c(N)ncnc43)C(N)C2O[Si](C(C)C)(C(C)C)O1 (configuration not stated)	none (no result: APJ ag, APJ antagonist)
COc1ccc(Cc2c(-c3ccc(OC)c(OC)c3)nc3cc(C)c(Br)c(C)n23)c(C)c1	none (no result: CCR6 antag, APJ ag, APJ antagonist)
COc1cc(/C=C/C(=O)N2CCN(Cc3ccccc3)CC2)cc(OC)c1OC	EBI2 block 61 | EBI2 antag conf inactive | EBI2 agonist inactive | bGal cs inactive
Cc1ccc(CNC(=O)c2ccc(S(=O)(=O)N3CCCCCC3)cc2)cc1	EBI2 block 71.7 (no result: CCR6 antag, APJ ag, APJ antagonist) | EBI2 antag conf inactive | EBI2 agonist inactive | bGal cs inactive
